Tests used:
[1] = system: Trypanosoma brucei brucei; assay: Antitrypanosomal activity against bloodstream form Trypanosoma brucei brucei Lister 427 after 48 hrs by hemocytometer; assay type: functional, organism-based; settings: Lister 427, 48 h
Method in brief: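 Bloodstream Lister 427 cells were seeded at 2 × 10^3 cells/ml in HMI-9 medium and given drug from 200X DMSO stocks, with DMSO as control. Three independent experiments, each dose in duplicate (n = 6).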

HepG2 = assay: Cytotoxicity against human HepG2 cells after 48 hrs by MTT assay; assay type: cell-based; settings: HepG2, 48 h
Method in brief: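 HepG2 cytotoxicity was read by an MTT assay adapted to 384-well format. IC50 was fitted by nonlinear regression (sigmoidal dose-response, variable slope).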

| EC50 [1] [µM] | Structure (SMILES) | IC50 (HepG2) [µM] |
| --- | --- | --- |
| 4.5 | O=C(NC1CC1)c1cccc(-c2ccc3ncnc(Nc4ccc(OCc5cccc(F)c5)c(Cl)c4)c3c2)c1 | – |
| 0.55 | O=C(c1cccc(-c2ccc3ncnc(Nc4ccc(OCc5cccc(F)c5)c(Cl)c4)c3c2)c1)N1CCOCC1 | – |
| 0.65 | Fc1cccc(COc2ccc(Nc3ncnc4ccc(-c5cccc(CN6CCCCC6)c5)cc34)cc2Cl)c1 | – |
| 1.5 | Fc1cccc(COc2ccc(Nc3ncnc4ccc(-c5ccc(CN6CCCCC6)cc5)cc34)cc2Cl)c1 | – |
| 0.32 | O=S(=O)(c1ccc(-c2ccc3ncnc(Nc4ccc(OCc5cccc(F)c5)c(Cl)c4)c3c2)cc1)N1CCCCC1 | > 15 |
| 3.85 | CCNC(=O)c1ccc(-c2ccc3ncnc(Nc4ccc(OCc5cccc(F)c5)c(Cl)c4)c3c2)cc1F | – |
| 22.6 | O=c1[nH]cc(-c2ccc3ncnc(Nc4ccc(OCc5cccc(F)c5)c(Cl)c4)c3c2)c(=O)[nH]1 | – |
| 0.38 | Fc1cccc(COc2ccc(Nc3ncnc4ccc(-c5ccc(N6CCCCC6)cc5)cc34)cc2Cl)c1 | – |
| 0.53 | CN1CCN(S(=O)(=O)c2ccc(-c3ccc4ncnc(Nc5ccc(OCc6cccc(F)c6)c(Cl)c5)c4c3)cc2)CC1 | > 15 |
| 0.76 | Fc1cccc(COc2ccc(Nc3ncnc4ccc(-c5cccc(N6CCCCC6)c5)cc34)cc2Cl)c1 | > 15 |
| 0.47 | O=S(=O)(c1ccc(-c2ccc3ncnc(Nc4ccc(OCc5cccc(F)c5)c(Cl)c4)c3c2)cc1)N1CCSCC1 | > 15 |
| 2.27 | Cc1ccc(-c2ccc3ncnc(Nc4ccc(OCc5cccc(F)c5)c(Cl)c4)c3c2)c2ccccc12 | – |
| 1.39 | O=S(=O)(c1ccc(-c2ccc3ncnc(Nc4ccc(OCc5cccc(F)c5)c(Cl)c4)c3c2)cc1)N1CCOCC1 | > 15 |
| 1.88 | COc1cc(Nc2ncnc3ccc(-c4ccc(S(=O)(=O)N5CCOCC5)cc4)cc23)ccc1OCc1cccc(F)c1 | > 15 |
| 0.81 | CN1CCCN(S(=O)(=O)c2ccc(-c3ccc4ncnc(Nc5ccc(OCc6cccc(F)c6)c(Cl)c5)c4c3)cc2)CC1 | 1.81 |
| 4.53 | Fc1cccc(COc2ccc(Nc3ncnc4ccc(-c5cccc6ncccc56)cc34)cc2Cl)c1 | – |
| 0.94 | O=C(c1ccc(-c2ccc3ncnc(Nc4ccc(OCc5cccc(F)c5)c(Cl)c4)c3c2)cc1)N1CCCCC1 | – |
| 0.25 | O=S(=O)(c1cccc(-c2ccc3ncnc(Nc4ccc(OCc5cccc(F)c5)c(Cl)c4)c3c2)c1)N1CCCC1 | > 15 |
| 0.36 | Fc1cccc(COc2ccc(Nc3ncnc4ccc(-c5cccc(CN6CCOCC6)c5)cc34)cc2Cl)c1 | – |
| 1.04 | CN(C)S(=O)(=O)c1ccccc1-c1ccc2ncnc(Nc3ccc(OCc4cccc(F)c4)c(Cl)c3)c2c1 | > 15 |
| 0.9 | CS(=O)(=O)c1ccc(-c2ccc3ncnc(Nc4ccc(OCc5cccc(F)c5)c(Cl)c4)c3c2)cc1 | > 15 |
| 1.21 | O=C(c1ccc(-c2ccc3ncnc(Nc4ccc(OCc5cccc(F)c5)c(Cl)c4)c3c2)cc1)N1CCOCC1 | – |
| 0.43 | CCCS(=O)(=O)CCNCc1ccc(-c2ccc3ncnc(Nc4ccc(OCc5cccc(F)c5)c(Cl)c4)c3c2)o1 | – |
| 0.48 | CC(C)S(=O)(=O)CCNCc1ccc(-c2ccc3ncnc(Nc4ccc(OCc5cccc(F)c5)c(Cl)c4)c3c2)o1 | – |
| 0.23 | Clc1cc(Nc2ncnc3ccc(-c4cccc(N5CCOCC5)c4)cc23)ccc1OCc1ccccc1 | > 20 |
| 4.21 | Cc1nnc(-c2cccc(-c3ccc4ncnc(Nc5ccc(OCc6cccc(F)c6)c(Cl)c5)c4c3)c2)o1 | – |

The remaining lines, values behind:

| Structure (SMILES) | EC50 [1] [µM] | IC50 (HepG2) [µM] |
| --- | --- | --- |
| O=S(=O)(c1ccc(-c2ccc3ncnc(Nc4ccccc4)c3c2)cc1)N1CCOCC1 | 1.44 | > 3 |
| CS(=O)(=O)CCN(Cc1ccccc1)Cc1ccc(-c2ccc3ncnc(Nc4ccc(OCc5cccc(F)c5)c(Cl)c4)c3c2)o1 | 1.51 | – |
| Fc1cccc(COc2ccc(Nc3ncnc4ccc(-c5ccc(CN6CCOCC6)cc5)cc34)cc2Cl)c1 | 0.99 | 12.9 |
| O=S(=O)(c1ccc(-c2ccc3ncnc(Nc4ccc(OCc5cccc(Br)c5)c(Cl)c4)c3c2)cc1)N1CCOCC1 | 0.68 | > 15 |
| Nc1nc(N)nc(Nc2ccc([As]3SCC(CO)S3)cc2)n1 (stereo unspecified) [MELARSOPROL] | 0.0063 | – |
| COc1ccc(Nc2ncnc3ccc(-c4ccc(S(=O)(=O)N5CCOCC5)cc4)cc23)cc1Cl | 0.82 | > 15 |
| COc1cccc(COc2ccc(Nc3ncnc4ccc(-c5ccc(S(=O)(=O)N6CCOCC6)cc5)cc34)cc2Cl)c1 | 1.43 | > 15 |
| O=S(=O)(c1ccc(-c2ccc3ncnc(Nc4ccc(OCc5ccc(C(F)(F)F)c(F)c5)c(Cl)c4)c3c2)cc1)N1CCOCC1 | 0.54 | > 15 |
| O=S(=O)(c1ccc(-c2ccc3ncnc(Nc4ccc(OCc5ccc(F)cc5)c(Cl)c4)c3c2)cc1)N1CCOCC1 | 1.34 | > 15 |
| O=S(=O)(c1ccc(-c2ccc3ncnc(Nc4ccc(OCc5ccccc5F)c(Cl)c4)c3c2)cc1)N1CCOCC1 | 1.65 | > 15 |
| N=C(N)c1ccc(OCCCCCOc2ccc(C(=N)N)cc2)cc1 [PENTAMIDINE] | 0.0035 | – |
| NCCCC(N)(C(=O)O)C(F)F (stereo unspecified) [EFLORNITHINE] | 16.4 | – |
| O=S(=O)(c1ccc(-c2ccc3ncnc(Nc4ccc(O)c(Cl)c4)c3c2)cc1)N1CCOCC1 | 1.06 | > 15 |
| CC1(C)OB(O)c2cc(NC(=O)c3ccc(F)cc3C(F)(F)F)ccc21 [ACOZIBOROLE] | 0.794 | – |
| O=S(=O)(c1ccc(-c2ccc3ncnc(Nc4ccc(OCc5cccc(Cl)c5)c(Cl)c4)c3c2)cc1)N1CCOCC1 | 0.66 | > 15 |
| CC(C)(C)NS(=O)(=O)c1ccccc1-c1ccc2ncnc(Nc3ccc(OCc4cccc(F)c4)c(Cl)c3)c2c1 | 4.66 | – |
| O=S(=O)(c1cccc(-c2ccc3ncnc(Nc4ccc(OCc5cccc(F)c5)c(Cl)c4)c3c2)c1)N1CCOCC1 | – | > 15 |
| O=S1(=O)CCN(Cc2ccc(-c3ccc4ncnc(Nc5ccc(OCc6ccccc6)c(Cl)c5)c4c3)o2)CC1 | 0.41 | – |
| Fc1cccc(COc2ccc(Nc3ncnc4ccc(-c5cc6ccccc6s5)cc34)cc2Cl)c1 | 5.98 | – |
| O=S(=O)(c1ccc(-c2ccc3ncnc(Nc4ccc(OCc5cccc(F)c5)cc4)c3c2)cc1)N1CCOCC1 | 0.65 | > 15 |
| c1ccc(COc2ccc(Nc3ncnc4ccc(-c5cccc(N6CCOCC6)c5)cc34)cc2)cc1 | 0.18 | > 20 |
| Fc1cccc(COc2ccc(Nc3ncnc4ccc(-c5ccccc5Oc5ccccc5)cc34)cc2Cl)c1 | 5.3 | – |
| Fc1cccc(COc2ccc(Nc3ncnc4ccc(-c5ccc(N6CCOCC6)cc5)cc34)cc2Cl)c1 | 1.91 | 9.6 |
| c1ccc(Nc2ncnc3ccc(-c4cccc(N5CCOCC5)c4)cc23)cc1 | 11 | 7.02 |
| O=S(=O)(c1ccc(-c2ccc3ncnc(Nc4ccc(OCc5cccc(F)c5F)c(Cl)c4)c3c2)cc1)N1CCOCC1 | 0.82 | > 15 |
| O=S(=O)(CCSCc1ccc(-c2ccc3ncnc(Nc4ccc(OCc5cccc(F)c5)c(Cl)c4)c3c2)o1)c1ccccc1 | 0.55 | – |
| CS(=O)(=O)CCN(CC#N)Cc1ccc(-c2ccc3ncnc(Nc4ccc(OCc5cccc(F)c5)c(Cl)c4)c3c2)o1 [GW616030X] | 0.52 | – |
| CS(=O)(=O)CCNCc1ccc(-c2ccc3ncnc(Nc4ccc(OCc5ccccc5)c(Br)c4)c3c2)o1 | 0.56 | – |
| Oc1ccc(-c2ccc3ncnc(Nc4ccc(OCc5cccc(F)c5)c(Cl)c4)c3c2)cc1 | 6.45 | – |

From ChEMBL document CHEMBL2346527, “Kinase scaffold repurposing for neglected disease drug discovery: discovery of an efficacious, lapatinib-derived lead compound for trypanosomiasis” (J Med Chem, 2013)
